UCH37 inh: human UCH37 deubiquitinating enzyme inhibition; purified proteasome/UCH37, Ub-AMC cleavage fluorescence; inhibition, % (no concentration beside the values); 330,000 compounds, 0.33% hits; AID 588478;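 active = mean inhibition over replicate wells above about 20%, limit read from the data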
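Assay system: Proteasome-bound UCH37. Buffer or medium: pH 7.4 Tris-HCl (50 mM) with ovalbumin, ATP-MgCl2, DTT. Incubation: 30 min preincubation with enzyme, 25 min cleavage at room temperature. Measured by: fluorescence, ex 355 nm, em 460 nm. Read-out basis: percent inhibition. Control set: wells without proteasome as full block, compound-free enzyme plus substrate as uninhibited.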
Rtt109 Vps75: C. albicans Rtt109 histone acetyltransferase inhibition | Q5AAJ8 | purified Rtt109/Vps75, ThioGlo CoA-SH fluorescence, 4 h | inhibition, % at 34.9 µM | 330,000 compounds, 0.16% hits | AID 540336;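 active = inhibition of at least 50% in every replicate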
HDAC3 inhib: inhibitors of human histone deacetylase 3; O15379; recombinant HDAC3, fluorogenic peptide/trypsin coupled, fluorescence; inhibition, % at 8.3 µM; 320,000 compounds, 0.15% hits; AID 2718; in the data active = inhibition above about 26%, passing the limit was not always enough
ALR inh: blocks human ALR sulfhydryl oxidase activity. P55789. purified ALR, DTT oxidation, H2O2 HRP-luminol luminescence. 290,000 compounds, 3.8% hits. inhibition, % (test concentration not listed);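 active = mean replicate inhibition above about 79%, with every replicate also reaching it, limit read from the data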
PfM18AAP inh: blocks P. falciparum M18 aspartyl aminopeptidase | recombinant PfM18AAP, H-Glu-NHMec fluorogenic cleavage | inhibition, % at 7.35 µM | 290,000 compounds, 1.2% hits | AID 1822;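 active = inhibition above the campaign mean inhibition over all tested compounds plus 3 SD, cut at about 28% in these data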
FAS-TE inh: blocks the thioesterase domain of human fatty acid synthase. 360,000 compounds, 0.67% hits. AID 602261. P49327. recombinant FAS-TE, OMFH fluorogenic substrate, fluorescence endpoint. inhibition, % at 15 µM;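 active = compounds whose normalised, plate-corrected inhibition of enzyme fluorescence in the single-dose primary screen is 50% or more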
Large screens that a line does not name were inactive. A selection: hits, their analogues and other compounds. The true share with any hit is near 4.6%.

CS(=O)(=O)n1nc(-c2ccc(Cl)cc2)nc1N	none
Cc1cccc(/C=N/n2c(-c3ccccc3)n[nH]c2=S)c1O	ALR inh 91 (no result: UCH37 inh)
O=C(CNS(=O)(=O)c1ccccc1)NN=Cc1ccncc1	none (no result: Rtt109 Vps75, HDAC3 inhib, ALR inh, PfM18AAP inh, FAS-TE inh)
COc1cccc(CNC(=O)C2=Cc3cccc(OC)c3OC2)c1	ALR inh 96
Cc1cc(/C=C2\C(=N)N3N=CSC3=NC2=O)c(C)n1Cc1ccccc1	ALR inh 88
CC(C(=O)O)n1nnc2ccccc21 (centres undefined)	none
Cc1ccc(-c2nc(CS(=O)CC(=O)NC3CC3)c(C)o2)cc1 (centres undefined)	ALR inh 98.9
Cn1cccc1C=NN1CCN(c2ccccc2)CC1	none (no result: Rtt109 Vps75, HDAC3 inhib, ALR inh, PfM18AAP inh, FAS-TE inh)
Cc1ccc(-c2nnc(SCC(=O)N3CCCC3)o2)cc1C	ALR inh 99.2
CC(=O)Nc1ccc(S[C@@H](CCN2CC[C@H](O)CCC2=O)c2ccccc2)cc1	ALR inh 98.7 (no result: PfM18AAP inh)
CCOC(=O)Cc1csc(NC(=O)CSc2nnc(-c3ccncc3)n2Cc2ccco2)n1	ALR inh 97
Cc1ccc(-c2ccccc2NC(=O)CCl)o1	none
CC(C)C[C@H](NC(=O)c1[nH]cnc1C(=O)N[C@@H](Cc1ccccc1)C(=O)OC(C)(C)C)C(=O)OC(C)(C)C	none (no result: PfM18AAP inh)
CCOC(=O)C[N+](C)(C)CCOC1CC2CCC1(C)C2(C)C (centres undefined)	none (no result: ALR inh)
CCN1CCCc2cc(CN(CCN3CCOCC3)C(=S)Nc3ccc(C)cc3)ccc21	ALR inh 99
CC(C)C[C@H](NC(=O)c1nc[nH]c1C(=O)NCc1ccc(CNC(=O)OC(C)(C)C)cc1)C(=O)OC(C)(C)C	HDAC3 inhib 35.3 (no result: ALR inh)
CC(=O)Nc1ccc(SC[C@H](CC(C)C)N2CCN(CC(C)C)CCC2=O)cc1	ALR inh 98.5 (no result: PfM18AAP inh)
O=C(NCc1ccccn1)c1cccc(S(=O)(=O)Nc2ccc(SC(F)F)cc2)c1	ALR inh 97.6 (no result: PfM18AAP inh)
Cc1csc(NC(=O)CSc2nc(=O)n(CCN(C)C)c3c2CCCC3)n1	ALR inh 98 (no result: PfM18AAP inh)
CCCC1=NN2C(=N)/C(=C\c3cc(C)n(Cc4ccccc4)c3C)C(=O)N=C2S1	none
Cc1ccnc(SCC(=O)N2CCN(c3ccccc3)CC2)n1	ALR inh 98.0
COc1ccc(/C=C/C(=O)NC(=S)NNC(=O)Cc2cccs2)cc1OC	none (no result: Rtt109 Vps75)
CCN(CCCNC(=O)CC(C(=O)N1CCc2ccccc21)n1ccnc1)c1cccc(C)c1 (centres undefined)	ALR inh 99.0
O=C(CSc1nnc(C2CC2)n1-c1ccccc1)Nc1ccc(N2CCOCC2)cc1	ALR inh 98
CCON=C(C)c1c(O)c(CC)c(-c2ccccc2)n(-c2ccccc2)c1=O	none (no result: Rtt109 Vps75, HDAC3 inhib, ALR inh, PfM18AAP inh, FAS-TE inh)
O=C(CSC1=NCCS1)Nc1ccccc1F	ALR inh 98.7
COc1ccc(Nc2nc(CN3CCOCC3)nc3sc4c(c23)CCC(C)C4)cc1OC (centres undefined)	none (no result: Rtt109 Vps75, FAS-TE inh)
CCCCCCC(=NO)c1ccccn1	none (no result: Rtt109 Vps75, HDAC3 inhib, ALR inh, PfM18AAP inh, FAS-TE inh)
Cc1cc(=O)oc2c(CN3CCCCC3)c(O)ccc12	none (no result: UCH37 inh, HDAC3 inhib, ALR inh, PfM18AAP inh)
Cc1ccc(OCC(=O)NNC(=S)NC(=O)c2cccs2)c(C)c1	ALR inh 98
Cc1ccc(S(=O)(=O)N2CCOC2CNC(=O)C(=O)NCCc2c[nH]c3ccccc23)cc1 (centres undefined)	UCH37 inh 29
O=C(CN1CCCCCCC1)NN=Cc1ccccc1F	none (no result: Rtt109 Vps75, HDAC3 inhib, ALR inh, PfM18AAP inh, FAS-TE inh)
CCN(CC)CCn1c2c(c(SCC(=O)Nc3cc(OC)cc(OC)c3)nc1=O)CCC2	ALR inh 96 (no result: PfM18AAP inh)
CCOC(=O)c1[nH]c2ccccc2c1N=CN(C)C	ALR inh 99
O=[N+]([O-])c1cc(-c2nnc(Nc3ccc(O)cc3)c3ccccc23)ccc1N1CCOCC1	none (no result: UCH37 inh)
O=C(CSC1=Nc2ccccc2C2CC=NN12)NCc1ccco1 (centres undefined)	ALR inh 99 (no result: PfM18AAP inh)
O=C(CSc1nc(=O)n(CCCN2CCOCC2)c2c1CCC2)Nc1ccccc1F	none (no result: PfM18AAP inh)
Oc1cccc(NC(=S)N=Nc2c(O)[nH]c3ccc(Br)cc23)c1	ALR inh 99.1
CCCCC(=O)NN=Cc1sccc1C	none (no result: Rtt109 Vps75, HDAC3 inhib, ALR inh, PfM18AAP inh, FAS-TE inh)
COc1ccc(/C=N/Nc2cc(C)nc(NS(=O)(=O)c3ccc(C)cc3)n2)cc1	none (no result: UCH37 inh, Rtt109 Vps75)
